Laboratory results published in ChEMBL document CHEMBL1629614, “Inhibition of methionyl-tRNA synthetase by REP8839 and effects of resistance mutations on enzyme activity” (Antimicrob Agents Chemother, 2009).
Converted amounts (≈) assume the structure as drawn.

Assays:
Methionine--tRNA ligase [1] = target: Methionine--tRNA ligase (Staphylococcus aureus subsp. aureus MW2, UniProt Q8NY00, I238F/I57N); experiment: Inhibition of Staphylococcus aureus MetRS I57N I238F mutant
Methionine--tRNA ligase [2] = target: Methionine--tRNA ligase (Staphylococcus aureus subsp. aureus MW2, UniProt Q8NY00, G54S); experiment: Inhibition of Staphylococcus aureus MetRS G54S mutant
Staphylococcus aureus [3] = experiment: Antimicrobial activity against Staphylococcus aureus expressing MetRS G223C mutant; assay type: functional
Staphylococcus aureus [4] = experiment: Antimicrobial activity against Staphylococcus aureus expressing MetRS G54S mutant; assay type: functional
Staphylococcus aureus [5] = experiment: Antimicrobial activity against Staphylococcus aureus expressing MetRS I57N I238F mutant; assay type: functional
Methionine--tRNA ligase [6] = target: Methionine--tRNA ligase (Staphylococcus aureus subsp. aureus MW2, UniProt Q8NY00, A247E/I57N); experiment: Inhibition of Staphylococcus aureus MetRS I57N A247E mutant
Staphylococcus aureus [7] = experiment: Antimicrobial activity against Staphylococcus aureus expressing MetRS I57N G54S mutant; assay type: functional
Staphylococcus aureus [8] = experiment: Antimicrobial activity against Staphylococcus aureus expressing MetRS I57N mutant; assay type: functional
Methionine--tRNA ligase [9] = target: Methionine--tRNA ligase (Staphylococcus aureus subsp. aureus MW2, UniProt Q8NY00, A64P/G54A); experiment: Inhibition of Staphylococcus aureus MetRS G54A A64P mutant
Staphylococcus aureus [10] = experiment: Antimicrobial activity against Staphylococcus aureus expressing MetRS L213W mutant; assay type: functional
Streptococcus pneumoniae [11] = experiment: Antimicrobial activity against Streptococcus pneumoniae expressing MetRS1 gene; assay type: functional
Methionine--tRNA ligase [12] = target: Methionine--tRNA ligase (Staphylococcus aureus subsp. aureus MW2, UniProt Q8NY00, L213W); experiment: Inhibition of Staphylococcus aureus MetRS L213W mutant
In short: (§1)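 Purified recombinant S. aureus MetRS (mutant, expressed in E. coli) was tested by ATP:PPi exchange with [32P]PPi, using 125 mM methionine and 100 μM ATP so that the IC50 sits above enzyme concentration. Inhibitor was in DMSO (8% final), over 1 μM to 0.05 nM. A sigmoidal fit gave the IC50, and Ki = IC50/[(1+[Met]/KmMet)(1+KmATP/[ATP])], with KmMet taken at that ATP level.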

Methionine--tRNA ligase [13] = target: Methionine--tRNA ligase (Staphylococcus aureus subsp. aureus MW2, UniProt Q8NY00, V108M); experiment: Inhibition of Staphylococcus aureus MetRS V108M mutant; in short: as §1
Escherichia coli = experiment: Antimicrobial activity against Escherichia coli expressing MetRS gene; assay type: functional
Staphylococcus aureus [14] = experiment: Antimicrobial activity against Staphylococcus aureus expressing MetRS I57N A247E mutant; assay type: functional
Methionine--tRNA ligase [15] = target: Methionine--tRNA ligase (Staphylococcus aureus subsp. aureus MW2, UniProt Q8NY00, A247E); experiment: Inhibition of Staphylococcus aureus MetRS A247E mutant; in short: as §1
[16] = Inhibition of human cytoplasmic MetRS
In short: (§2)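 tRNA aminoacylation with scintillation proximity detection. Purified MetRS in 40 mM Tris-HCl pH 8.0, 10 mM Mg acetate, 2.5 mM ATP, 80 mM KCl, 2.5 mM DTT, BSA, [3H]methionine (7 μM Met), 1 μg/ml crude E. coli tRNA. Human enzymes had 0.2–0.6 mM spermine, and substrate, Mg and enzyme levels were optimized per ortholog. Inhibitor was a DMSO serial dilution, 1 μM to 0.05 nM (final), 8% DMSO final, 30 min at room temperature. Reactions were EDTA-stopped, and charged tRNA was captured on polylysine YSi beads at pH 2.0. IC50 came from a four-parameter logistic fit versus DMSO control.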

Staphylococcus aureus [17] = experiment: Antimicrobial activity against Staphylococcus aureus expressing MetRS I57N V242F mutant; assay type: functional
Staphylococcus aureus [18] = experiment: Antimicrobial activity against Staphylococcus aureus expressing MetRS G54A A64P mutant; assay type: functional
Methionine--tRNA ligase [19] = target: Methionine--tRNA ligase (Staphylococcus aureus subsp. aureus MW2, UniProt Q8NY00, G54S/I57N); experiment: Inhibition of Staphylococcus aureus MetRS I57N G54S mutant
[20] = Inhibition of human mitochondrial MetRS; in short: as §2
[21] = Inhibition of Escherichia coli MetRS; in short: as §2
Streptococcus pneumoniae [22] = experiment: Antimicrobial activity against Streptococcus pneumoniae expressing MetRS2 gene; assay type: functional
[23] = Inhibition of Staphylococcus aureus MetRS; in short: as §2
[24] = Inhibition of Streptococcus pneumoniae MetRS1; in short: as §2
Methionine--tRNA ligase [25] = target: T1, Methionine--tRNA ligase (Haemophilus influenzae (strain ATCC 51907 / DSM 11121 / KW20 / Rd), UniProt P43828); experiment: Inhibition of Haemophilus influenzae MetRS; in short: as §2
T1 sequence (P43828 whole entry): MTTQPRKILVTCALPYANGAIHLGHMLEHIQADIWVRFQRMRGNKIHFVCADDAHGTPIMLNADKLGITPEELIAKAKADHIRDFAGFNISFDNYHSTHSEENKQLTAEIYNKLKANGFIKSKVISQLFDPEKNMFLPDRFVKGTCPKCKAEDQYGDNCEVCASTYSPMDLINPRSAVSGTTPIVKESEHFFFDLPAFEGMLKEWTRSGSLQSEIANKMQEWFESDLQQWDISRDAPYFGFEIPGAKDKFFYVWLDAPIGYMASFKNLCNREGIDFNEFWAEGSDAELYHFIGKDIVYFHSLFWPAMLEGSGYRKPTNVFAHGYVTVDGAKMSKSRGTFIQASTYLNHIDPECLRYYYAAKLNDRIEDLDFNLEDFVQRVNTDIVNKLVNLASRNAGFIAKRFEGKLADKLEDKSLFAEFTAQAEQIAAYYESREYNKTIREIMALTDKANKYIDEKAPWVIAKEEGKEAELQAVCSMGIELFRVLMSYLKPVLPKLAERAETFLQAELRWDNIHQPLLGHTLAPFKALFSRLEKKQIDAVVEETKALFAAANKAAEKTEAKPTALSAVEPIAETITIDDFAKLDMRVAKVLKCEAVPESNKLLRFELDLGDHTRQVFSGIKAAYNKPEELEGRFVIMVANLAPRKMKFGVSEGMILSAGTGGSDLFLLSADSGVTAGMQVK

[26] = Inhibition of Streptococcus pneumoniae MetRS2; in short: as §2
Methionine--tRNA ligase [27] = target: Methionine--tRNA ligase (Staphylococcus aureus subsp. aureus MW2, UniProt Q8NY00, I57N); experiment: Inhibition of Staphylococcus aureus MetRS I57N mutant; in short: as §1
Staphylococcus aureus [28] = experiment: Antimicrobial activity against Staphylococcus aureus expressing MetRS A247E mutant; assay type: functional
Staphylococcus aureus [29] = experiment: Antimicrobial activity against Staphylococcus aureus expressing MetRS gene; assay type: functional
Methionine--tRNA ligase [30] = target: Methionine--tRNA ligase (Staphylococcus aureus subsp. aureus MW2, UniProt Q8NY00, G223C); experiment: Inhibition of Staphylococcus aureus MetRS G223C mutant; in short: as §1
Staphylococcus aureus [31] = experiment: Antimicrobial activity against Staphylococcus aureus expressing MetRS V108M mutant; assay type: functional
[32] = Cytotoxicity against rat H42E cells by MTT assay; assay type: cell-based
A549 = experiment: Cytotoxicity against human A549 cells by MTT assay; assay type: cell-based
Methionine--tRNA ligase [33] = target: Methionine--tRNA ligase (Staphylococcus aureus subsp. aureus MW2, UniProt Q8NY00, I57N/V242F); experiment: Inhibition of Staphylococcus aureus MetRS I57N V242F mutant
Haemophilus influenzae = experiment: Antimicrobial activity against Haemophilus influenzae expressing MetRS gene; assay type: functional

Compound: C=C(F)c1sc(CNCCCNc2cc(=O)c3ccccc3[nH]2)c(C)c1Br [BEDEROCIN]
- Ki (Methionine--tRNA ligase [1]): 350 nM
- Ki (Methionine--tRNA ligase [2]): 85 nM
- MIC (Staphylococcus aureus [3]): 8 µg/mL (≈ 17.8 µM)
- MIC (Staphylococcus aureus [4]): 16 µg/mL (≈ 35.5 µM)
- MIC (Staphylococcus aureus [5]): 32 µg/mL (≈ 71.1 µM)
- Ki (Methionine--tRNA ligase [6]): 60 nM
- MIC (Staphylococcus aureus [7]): 32 µg/mL (≈ 71.1 µM)
- MIC (Staphylococcus aureus [8]): 8 µg/mL (≈ 17.8 µM)
- Ki (Methionine--tRNA ligase [9]): 1900 nM
- MIC (Staphylococcus aureus [10]): 2 µg/mL (≈ 4.44 µM)
- MIC (Streptococcus pneumoniae [11]): 0.12 µg/mL (≈ 0.266 µM)
- Ki (Methionine--tRNA ligase [12]): 0.04 nM
- Ki (Methionine--tRNA ligase [13]): 0.11 nM
- MIC (Escherichia coli): 16 µg/mL (≈ 35.5 µM)
- MIC (Staphylococcus aureus [14]): 32 µg/mL (≈ 71.1 µM)
- Ki (Methionine--tRNA ligase [15]): 0.06 nM
- Ki [16]: > 20000 nM
- MIC (Staphylococcus aureus [17]): 32 µg/mL (≈ 71.1 µM)
- MIC (Staphylococcus aureus [18]): 32 µg/mL (≈ 71.1 µM)
- Ki (Methionine--tRNA ligase [19]): 900 nM
- Ki [20]: 23 nM
- Ki [21]: 10 nM
- MIC (Streptococcus pneumoniae [22]): 32 µg/mL (≈ 71.1 µM)
- Ki [23]: 0.01 nM
- Ki [24]: 0.055 nM
- Ki (Methionine--tRNA ligase [25]): 225 nM
- Ki [26]: > 5000 nM
- Ki (Methionine--tRNA ligase [27]): 0.08 nM
- MIC (Staphylococcus aureus [28]): 4 µg/mL (≈ 8.88 µM)
- MIC (Staphylococcus aureus [29]): 0.12 µg/mL (≈ 0.266 µM)
- Ki (Methionine--tRNA ligase [30]): 0.51 nM
- MIC (Staphylococcus aureus [31]): 8 µg/mL (≈ 17.8 µM)
- IC50 [32]: > 20000 nM
- IC50 (A549): > 20000 nM
- Ki (Methionine--tRNA ligase [33]): 15 nM
- MIC (Haemophilus influenzae): > 64 µg/mL
